Converted amounts (≈) assume the structure as drawn.
Experiments:
Assay type in all cases: functional
Escherichia coli [1] = test: Antibacterial activity against Escherichia coli TEM; details: Escherichia coli; read-out: MIC
Staphylococcus aureus [2] = test: In vivo efficacy against Staphylococcus aureus infections in mice; details: Staphylococcus aureus; read-out: MIC
Staphylococcus aureus [3] = test: Antibacterial activity against penicillin G resistance Staphylococcus aureus; details: Staphylococcus aureus; read-out: MIC
Streptococcus pyogenes = test: Antibacterial activity against Streptococcus pyogenes; details: Streptococcus pyogenes; read-out: MIC
Klebsiella pneumoniae [4] = test: Antibacterial activity against Klebsiella pneumoniae X26; details: Klebsiella pneumoniae; read-out: MIC
Escherichia coli [5] = test: In vivo efficacy against Escherichia coli infected mice treated at 1 hr and 5 hr post infection; details: Escherichia coli; read-out: ED50
Pseudomonas aeruginosa [6] = test: Antibacterial activity against Pseudomonas aeruginosa PS18; details: Pseudomonas aeruginosa; read-out: MIC
Klebsiella pneumoniae [7] = test: microbe, parasite or virus in culture; details: Klebsiella pneumoniae; read-out: MIC
Serratia marcescens = test: Antibacterial activity against Serratia marcescens SE3; details: Serratia marcescens; read-out: MIC
Pseudomonas aeruginosa [8] = test: Antibacterial activity against Pseudomonas aeruginosa X528; details: Pseudomonas aeruginosa; read-out: MIC
Pseudomonas aeruginosa [9] = test: In vivo efficacy against Pseudomonas aeruginosa infections in mice; details: Pseudomonas aeruginosa; read-out: MIC
Streptococcus pneumoniae = test: Antibacterial activity against Streptococcus pneumoniae; details: Streptococcus pneumoniae; read-out: MIC
Staphylococcus aureus [10] = test: In vivo efficacy against Staphylococcus aureus infected mice treated at 1 hr and 5 hr post infection; details: Staphylococcus aureus; read-out: ED50
Enterobacter cloacae [11] = test: Antibacterial activity against Enterobacter cloacae EB5; details: Enterobacter cloacae; read-out: MIC
Escherichia coli [12] = test: Antibacterial activity against Escherichia coli EC14; details: Escherichia coli; read-out: MIC
Pseudomonas aeruginosa [13] = test: In vivo efficacy against Pseudomonas aeruginosa infected mice treated at 1 hr and 5 hr post infection; details: Pseudomonas aeruginosa; read-out: ED50
Enterococcus faecium = test: Antibacterial activity against Enterococcus faecium; details: Enterococcus faecium; read-out: MIC
Staphylococcus aureus [14] = test: Antibacterial activity against penicillin G susceptible Staphylococcus aureus; details: Staphylococcus aureus; read-out: MIC
Enterobacter cloacae [15] = test: Antibacterial activity against Enterobacter cloacae 265A; details: Enterobacter cloacae; read-out: MIC
Escherichia coli [16] = test: In vivo efficacy against Escherichia coli infections in mice; details: Escherichia coli; read-out: MIC
Klebsiella pneumoniae [17] = test: In vitro relative hydrolysis rate against Klebsiella IV
Method in brief: (§1)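 Spectrophotometric hydrolysis at 265 nm, substrate exposed to partially purified cell-free β-lactamase preparations; rate expressed as percentage of the cephaloridine rate.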

Enterobacter cloacae [18] = test: In vitro relative hydrolysis rate against Enterobacter Ia; method in brief: as §1
Pseudomonas aeruginosa [19] = test: In vitro relative hydrolysis rate against Pseudomonas Id; method in brief: as §1
Staphylococcus aureus [20] = test: In vitro relative hydrolysis rate against Staphylococcus aureus; method in brief: as §1
Escherichia coli [21] = test: In vitro relative hydrolysis rate against Escherichia coli IIIa; method in brief: as §1
Cavia porcellus = species: Cavia porcellus; test: In vitro relative anticholinergic potential in isolated guinea pig trachea
Method in brief: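 Guinea pig trachea in Krebs' solution at 37.5 °C, 95% O2/5% CO2, pH 7.4, 2 g resting tension. Cumulative carbachol log dose-response curve (3-fold steps) run before and 30 min after adding antagonist at 1 mM. […] Tukey test on log2 dose ratios.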

Row | SMILES | MIC (Escherichia coli [1]) | MIC (Staphylococcus aureus [2]) | MIC (Staphylococcus aureus [3]) | MIC (Streptococcus pyogenes) | MIC (Klebsiella pneumoniae [4]) | ED50 (Escherichia coli [5]) | MIC (Pseudomonas aeruginosa [6]) | MIC (Klebsiella pneumoniae [7]) | MIC (Serratia marcescens) | MIC (Pseudomonas aeruginosa [8]) | MIC (Pseudomonas aeruginosa [9]) | MIC (Streptococcus pneumoniae) | ED50 (Staphylococcus aureus [10]) | MIC (Enterobacter cloacae [11]) | MIC (Escherichia coli [12]) | ED50 (Pseudomonas aeruginosa [13]) | MIC (Enterococcus faecium) | MIC (Staphylococcus aureus [14]) | MIC (Enterobacter cloacae [15]) | MIC (Escherichia coli [16]) | also measured
1 | CO/N=C(\C(=O)N[C@@H]1C(=O)N2C(C(=O)[O-])=C(C[n+]3ccccc3C)CS[C@H]12)c1csc(N)n1 | 0.5 µg/mL (≈ 1.02 µM) | 2 µg/mL (≈ 4.09 µM) | 16 µg/mL (≈ 32.7 µM) | 0.25 µg/mL (≈ 0.512 µM) | 0.25 µg/mL (≈ 0.512 µM) | < 0.16 mg/kg | 64 µg/mL (≈ 131 µM) | 32 µg/mL (≈ 65.5 µM) | 1 µg/mL (≈ 2.05 µM) | 32 µg/mL (≈ 65.5 µM) | 64 µg/mL (≈ 131 µM) | 0.5 µg/mL (≈ 1.02 µM) | 2.7 mg/kg | 2 µg/mL (≈ 4.09 µM) | 0.25 µg/mL (≈ 0.512 µM) | 12 mg/kg | > 128 µg/mL | 16 µg/mL (≈ 32.7 µM) | 128 µg/mL (≈ 262 µM) | 0.06 µg/mL (≈ 0.123 µM) | –
2 | CO/N=C(\C(=O)N[C@@H]1C(=O)N2C(C(=O)[O-])=C(C[n+]3cccc(S(=O)(=O)O)c3)CS[C@H]12)c1csc(N)n1 | 0.5 µg/mL (≈ 0.902 µM) | 4 µg/mL (≈ 7.21 µM) | 8 µg/mL (≈ 14.4 µM) | 0.06 µg/mL (≈ 0.108 µM) | 0.125 µg/mL (≈ 0.225 µM) | 0.08 mg/kg | 32 µg/mL (≈ 57.7 µM) | 64 µg/mL (≈ 115 µM) | 0.25 µg/mL (≈ 0.451 µM) | 8 µg/mL (≈ 14.4 µM) | 64 µg/mL (≈ 115 µM) | 0.06 µg/mL (≈ 0.108 µM) | > 10 mg/kg | 0.5 µg/mL (≈ 0.902 µM) | 0.06 µg/mL (≈ 0.108 µM) | 41.6 mg/kg | > 128 µg/mL | 4 µg/mL (≈ 7.21 µM) | > 128 µg/mL | 0.06 µg/mL (≈ 0.108 µM) | –
3 | CO/N=C(\C(=O)N[C@@H]1C(=O)N2C(C(=O)[O-])=C(C[n+]3cc(C)cc(C)c3)CS[C@H]12)c1csc(N)n1 | 0.06 µg/mL (≈ 0.119 µM) | – | 2 µg/mL (≈ 3.98 µM) | < 0.008 µg/mL | 0.03 µg/mL (≈ 0.0597 µM) | – | 8 µg/mL (≈ 15.9 µM) | 8 µg/mL (≈ 15.9 µM) | 0.125 µg/mL (≈ 0.249 µM) | 4 µg/mL (≈ 7.96 µM) | – | 0.03 µg/mL (≈ 0.0597 µM) | – | 0.125 µg/mL (≈ 0.249 µM) | 0.06 µg/mL (≈ 0.119 µM) | – | > 128 µg/mL | 1 µg/mL (≈ 1.99 µM) | 8 µg/mL (≈ 15.9 µM) | – | Hydrolysis rate (Klebsiella pneumoniae [17]): 1.5; Hydrolysis rate (Enterobacter cloacae [18]): 0.1; Hydrolysis rate (Pseudomonas aeruginosa [19]): 0.1; Hydrolysis rate (Staphylococcus aureus [20]): 6.1; Hydrolysis rate (Escherichia coli [21]): 0.5
4 | CO/N=C(\C(=O)N[C@@H]1C(=O)N2C(C(=O)[O-])=C(C[n+]3ccc4c(c3)nc(C)n4C)CS[C@H]12)c1csc(N)n1 | 0.008 µg/mL (≈ 0.0147 µM) | – | – | 0.008 µg/mL (≈ 0.0147 µM) | 0.008 µg/mL (≈ 0.0147 µM) | – | 8 µg/mL (≈ 14.7 µM) | 2 µg/mL (≈ 3.69 µM) | – | 4 µg/mL (≈ 7.37 µM) | – | 0.008 µg/mL (≈ 0.0147 µM) | – | – | 0.008 µg/mL (≈ 0.0147 µM) | – | 128 µg/mL (≈ 236 µM) | 2 µg/mL (≈ 3.69 µM) | 4 µg/mL (≈ 7.37 µM) | – | RAP (Cavia porcellus): 1
5 | CO/N=C(\C(=O)N[C@@H]1C(=O)N2C(C(=O)[O-])=C(C[n+]3cccc(Cl)c3)CS[C@H]12)c1csc(N)n1 | 0.06 µg/mL (≈ 0.118 µM) | 1 µg/mL (≈ 1.96 µM) | 2 µg/mL (≈ 3.93 µM) | < 0.008 µg/mL | 0.06 µg/mL (≈ 0.118 µM) | 0.14 mg/kg | 4 µg/mL (≈ 7.86 µM) | 16 µg/mL (≈ 31.4 µM) | 0.06 µg/mL (≈ 0.118 µM) | 2 µg/mL (≈ 3.93 µM) | 8 µg/mL (≈ 15.7 µM) | 0.015 µg/mL (≈ 0.0295 µM) | 1.6 mg/kg | 0.25 µg/mL (≈ 0.491 µM) | 0.06 µg/mL (≈ 0.118 µM) | > 50 mg/kg | > 128 µg/mL | 1 µg/mL (≈ 1.96 µM) | 8 µg/mL (≈ 15.7 µM) | 0.06 µg/mL (≈ 0.118 µM) | –
6 | CCC(CC)c1cc[n+](CC2=C(C(=O)[O-])N3C(=O)[C@@H](NC(=O)/C(=N\OC)c4csc(N)n4)[C@H]3SC2)cc1 | 0.06 µg/mL (≈ 0.11 µM) | 4 µg/mL (≈ 7.34 µM) | 4 µg/mL (≈ 7.34 µM) | < 0.008 µg/mL | 0.03 µg/mL (≈ 0.0551 µM) | 0.5 mg/kg | 64 µg/mL (≈ 118 µM) | 8 µg/mL (≈ 14.7 µM) | 0.5 µg/mL (≈ 0.918 µM) | 16 µg/mL (≈ 29.4 µM) | 64 µg/mL (≈ 118 µM) | 0.015 µg/mL (≈ 0.0275 µM) | 2.5 mg/kg | 0.5 µg/mL (≈ 0.918 µM) | 0.125 µg/mL (≈ 0.23 µM) | 11 mg/kg | > 128 µg/mL | 2 µg/mL (≈ 3.67 µM) | 16 µg/mL (≈ 29.4 µM) | 0.125 µg/mL (≈ 0.23 µM) | –
7 | CO/N=C(\C(=O)N[C@@H]1C(=O)N2C(C(=O)[O-])=C(C[n+]3ccc4nc(C)n(C)c4c3)CS[C@H]12)c1csc(N)n1 | 0.015 µg/mL (≈ 0.0276 µM) | – | – | 0.015 µg/mL (≈ 0.0276 µM) | 0.015 µg/mL (≈ 0.0276 µM) | – | 8 µg/mL (≈ 14.7 µM) | 2 µg/mL (≈ 3.69 µM) | – | 2 µg/mL (≈ 3.69 µM) | – | 0.015 µg/mL (≈ 0.0276 µM) | – | – | 0.015 µg/mL (≈ 0.0276 µM) | – | 128 µg/mL (≈ 236 µM) | 2 µg/mL (≈ 3.69 µM) | 4 µg/mL (≈ 7.37 µM) | – | RAP (Cavia porcellus): 2

From ChEMBL document CHEMBL1124865, “Synthesis and biological evaluation of a series of parenteral 3'-quaternary ammonium cephalosporins” (J Med Chem, 1990)
